Assay [1] can be described thus: Displacement of [125I]-IMPY from amyloid beta (1 to 42) fibrils after 2 hrs by gamma-counting analysis. Put shortly: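 Competition binding with aggregated Aβ1-42 fibrils and [125I]IMPY (60000−100000 cpm/100 μL) in 0.05% BSA (1 mL total); inhibitors 10⁻⁴−10^−8.5 M in ethanol. Incubated 37 °C for 2 h, then GF/B vacuum filtration with PBS (0.02 M, pH 7.4) washes and γ counting. Three repeats; IC50 converted to Ki by Cheng−Prusoff.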

The species entered for assay [2] is Mus musculus. Kind of assay: Binding affinity to amyloid beta plaques in transgenic C57BL6 mouse cortex expressing APP Swedish mutant/PSEN1 at 370 KBq/100 ul after 1 hr by thioflavinS-staining method. Particulars: tested as the 18F-labelled form. Put shortly:
(§1)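 Paraffin brain sections from 12-month-old Tg mice (C57BL6, APPswe/PSEN1) and age-matched controls, deparaffinized through xylene and graded ethanol, then PBS (0.2 M, pH 7.4) 30 min. Incubated with 18F tracer (370 KBq per 100 μL) 1 h at room temperature, washed in 40% EtOH, rinsed in water, then phosphor plate exposure 2 h. The same sections were afterwards stained with 0.125% thioflavin S in 10% EtOH for 3 min and washed in 40% EtOH.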

The species named for assay [3] is Mus musculus. Nature of the assay: Binding affinity to amyloid beta plaques in transgenic C57BL6 mouse hippocampus expressing APP Swedish mutant/PSEN1 at 370 KBq/100 ul after 1 hr by thioflavinS-staining method. It counts as tissue-based. Particulars: tested as the 18F-labelled form. In outline:
as §1

The species entered for assay [4] is Mus musculus. Nature of the assay: Binding affinity to amyloid beta plaques in transgenic C57BL6 mouse cortex expressing APP Swedish mutant/PSEN1 at 370 KBq/100 ul after 1 hr by autoradiographic analysis. Particulars: tested as the 18F-labelled form. Put shortly: as §1
The species named for assay [5] is Mus musculus. Nature of the assay: Binding affinity to amyloid beta plaques in transgenic C57BL6 mouse hippocampus expressing APP Swedish mutant/PSEN1 at 370 KBq/100 ul after 1 hr by autoradiographic analysis. Particulars: tested as the 18F-labelled form. In kind it is tissue-based. Put shortly:
as §1

Activity calls are given as the source filed them. The rule behind the calls is not given here.

In the case of `CN(C)c1ccc(-c2nc3cc(OCCF)ccc3o2)cn1`, the inhibitory constant (Ki) in assay [1] turned out to be 2.7 nM. In addition, the outcome in the assay listed under Mus musculus [2], in the assay filed under Mus musculus [3], in the assay filed under Mus musculus [4] and in the assay listed under Mus musculus [5] was Active.

Turning to `CN(C)c1ccc(-c2nc3ccc(OCCF)cc3s2)cn1`, affinity in assay [1] was put at a Ki of 2.7 nM.

In assay [1], `CN(C)c1ccc(-c2nc3ccc(OCCOCCF)cc3s2)cn1` had a Ki of 4.6 nM.

In the case of `CN(C)c1ccc(-c2nc3ccc(OCCOCCOCCF)cc3s2)cn1`, the affinity in assay [1] corresponds to a Ki of 5.8 nM. For the same molecule, the result in the assay listed under Mus musculus [2], in the assay listed under Mus musculus [3], in the assay listed under Mus musculus [4] and in the assay filed under Mus musculus [5] was Active.

Molecule `CNc1ccc(-c2nc3cc(OCCOCCF)ccc3o2)cn1` registered a Ki in assay [1] of 102 nM. This lies in the sub-micromolar range.

One may read the Ki as a measure of affinity in units of concentration, obtained from inhibition or displacement. Low values mean tighter binding, high ones weaker binding.

Source of the values: ChEMBL document CHEMBL2177098, “Synthesis and evaluation of novel ¹⁸F labeled 2-pyridinylbenzoxazole and 2-pyridinylbenzothiazole derivatives as ligands for positron emission tomography (PET) imaging of β-amyloid plaques” (J Med Chem, 2012).
